High-throughput results from PubChem BioAssay.
SUMO1 PPI mod: SUMO1-SIM interaction modulation; AID 602429; P63165; 0.33% of 360,000 active; SUMO1 binding to a labelled peptide, TR-FRET, 1 h; inhibition, % at 20 µM; in the data active means inhibition above about 37%
Target sequence (P63165 whole entry, looked up): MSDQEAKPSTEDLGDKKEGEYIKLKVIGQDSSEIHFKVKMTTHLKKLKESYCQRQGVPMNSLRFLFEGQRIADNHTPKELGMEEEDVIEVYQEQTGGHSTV
CSN deneddyl inh: inhibitors of human CSN-mediated cullin deneddylation. Q92905. Purified CSN, SCF-Nedd8-OG deneddylation, fluorescence polarization. inhibition, % at 12.5 µM. 0.38% of 360,000 active;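 active means pattern-corrected inhibition above about 35%, with an unprinted fluorescence ratio check between 0.5 and 1.5, limit read from the data, passing the limit was not always enough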;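 further: 0% = enzyme with substrate and 100% = substrate without enzyme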
Target sequence (Q92905 whole entry, looked up, one chain of several): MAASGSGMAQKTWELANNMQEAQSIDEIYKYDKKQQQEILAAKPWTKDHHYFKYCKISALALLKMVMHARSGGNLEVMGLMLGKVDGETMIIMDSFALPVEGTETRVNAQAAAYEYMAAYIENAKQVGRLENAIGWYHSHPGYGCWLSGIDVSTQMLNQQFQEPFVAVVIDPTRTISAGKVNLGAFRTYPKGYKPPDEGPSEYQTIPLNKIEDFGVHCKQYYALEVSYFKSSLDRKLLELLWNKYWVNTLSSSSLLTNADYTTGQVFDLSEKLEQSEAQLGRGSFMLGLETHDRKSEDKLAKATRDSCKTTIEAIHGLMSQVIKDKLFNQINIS
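Detection – fluorescence polarization · System – HEK293T-derived human Csn5 enzyme · Controls – substrate-only high control, full reaction low control · Timing – 90 min, room temperature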
SKN-1 inh: C. elegans SKN-1 inhibition; C. elegans VP596 Pgst-4::GFP/RFP ratio, acrylamide-induced, 24 h; AID 624304; inhibition, % at 21.8 µM; 0.49% of 360,000 active;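 active means interference check ratio from 0.5 to 1.5 plus GFP to RFP signal ratio inhibition reaching or exceeding a fixed threshold, cut at about 30% in these data, passing the limit was not always enough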
MT1-MMP act inh: MT1-MMP (human) activation inhibition | HT1080 RFP-PRO-GFP cells, GFP/RFP ratio fluorescence, overnight; percent of plate control window, DMSO zero | 0.061% of 360,000 active | GFP/RFP ratio change, % at 20 µM | AID 651647 | P50281;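 active means GFP/RFP ratio change of at least 30% with cell ATP level not reduced by more than half and red fluorescence within 50% of control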
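Compound: 20 µM single dose, 1% DMSO / System: HT1080 RFP-PRO-GFP cells / Controls: DMSO and RFP-L50D-GFP cell wells / Read-out basis: GFP/RFP fluorescence ratio / Schedule: overnight compound exposure at 37 °C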
DNMT1 inh: blocks human DNA methyltransferase DNMT1 | P26358 | DNMT1 molecular beacon, Hinp1I cleavage, fluorescence | inhibition (reported as % activation of signal), % at 10 µM | 0.83% of 360,000 active | AID 588458; in the data active means inhibition above about 50%
Rpn11 inh: inhibitors of human proteasome Rpn11. O00487. human 26S proteasome, Ub4-pepOG fluorescence polarization; 20S core pre-blocked with epoxomicin. inhibition, % at 20 µM. 0.59% of 360,000 active. AID 588493;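 active means inhibition at 20 µM, scaled to each plate's controls, above about 33%, limit read from the data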
Rpn11 inh conf: Rpn11 inhibition confirmation, single concentration | shares compounds with Rpn11 inh | purified human 26S proteasome, Ub4-pepOG fluorescence polarization; proteasome pretreated with epoxomicin | inhibition, % at 20 µM | 29% of 1,900 active
MMP-2 inh: blocks human MMP-2, flagging nonselective RPN11 hits | shares compounds with Rpn11 inh | recombinant MMP-2, FRET peptide cleavage fluorescence | inhibition, % at 20 µM | 4% of 1,900 active | AID 602330;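 further: human MMP-2 activated beforehand with APMA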
Thrombin FP: thrombin (bovine) inhibition counter-screen. shares compounds with Rpn11 inh. bovine thrombin cleavage of Ub4-pepOG, fluorescence polarization. inhibition, % at 20 µM. 13% of 1,900 active. AID 602333;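 active means mean inhibition at least 40% at 20 µM, or signal 3 deviations below plate average, so some actives read negative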;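 further: plate controls were thrombin with DMSO for no effect and buffer wells lacking thrombin for full effect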
Numbers without * were called inactive; . = no result shown; + = active, no number. This is a sample that favours compounds with a hit; in the whole collection about 2.3% have one here. Unless noted, no stated cut-off is given here; in the data, active means inhibition above about 40%; inactive means the rest.

SMILES	SUMO1 PPI mod	CSN deneddyl inh	SKN-1 inh	MT1-MMP act inh	DNMT1 inh	Rpn11 inh	Rpn11 inh conf	MMP-2 inh	Thrombin FP
CC(C)C[C@H]1CN([C@@H](Cc2ccc(O)cc2)CN2CCC[C@H]2CN2C(=O)C(=O)NC[C@@H]2Cc2ccccc2)C(=O)C(=O)N1CC1CCCCCC1	9	0	-4	2	.	.	.	.	.
O=C(C(=O)N1CCN(C(=O)OCc2ccccc2)CC1)c1cccnc1	-2	1	-2	1	.	.	.	.	.
COc1ccc(CCNC(=O)Cc2cc3c(cc2[N+](=O)[O-])OCO3)cc1OC	-27	-4	14	2	-7	6	.	.	.
CCOC(=O)[C@]12Cc3c(cc(OC)c(OC)c3OC)[C@H]1N(Cc1ccccc1)C(=O)c1cc(OC)ccc12	10	-2	16	-7	.	.	.	.	.
COCCn1c(=NC(=O)c2cc(-c3cccs3)nc3ccccc23)sc2cc(S(N)(=O)=O)ccc21	-4	0	12	7	-17	58*	20	32	10
COC(=O)c1sc(N2C(=O)C(O)=C(C(=O)c3ccc(C)o3)C2c2cccs2)nc1C (stereo not drawn)	-6	19	7	-2	0	49*	5	12	-26
COc1ccc(Cl)cc1NC(=O)CCCNC(=O)c1ccc(Cl)cc1	1	4	10	-2	-5	137*	7	-1	3
Cn1c(=O)c2[nH]c(Nc3ccccc3)nc2n(C)c1=O	4	3	69	-13	0	-10	.	.	.
COc1ccc(NC(=O)C2(C)CCN2Cc2ccccc2Cl)cc1OC (stereo not drawn)	1	6	-7	-1	-4	6	.	.	.
Cc1cc(=O)[nH]c(N/N=C/c2c(O)n(-c3ccccc3)c(=O)c3ccccc23)n1	5	-4	4	-39	-3	66*	43*	-59	13
COc1ccc(CNC(=O)C(C)OC(=O)c2cccn2C)cc1 (stereo not drawn)	2	6	28	0	-1	+	-3	11	-13
CCCn1c(SC/C(O)=C(\C#N)c2nc3ccccc3[nH]2)n[nH]c1=O	10	9	9	-6	-20	39*	34	-10	30
OC(c1ccccc1)C(NCc1ccccc1)c1ccccc1 (stereo not drawn)	0	1	3	1	2	-11	.	.	.
CSCCNC(=O)C1(C)CCN1C(=O)c1ccc(C(C)(C)C)cc1 (stereo not drawn)	1	-3	9	4	-1	-4	.	.	.
CCOc1cc(/C=C2\SC(=O)N(c3ccc(O)cc3)C2=O)ccc1O	-42	27	-4	-37	-5	68*	15	1	6
O=C(CSc1cccc2cccnc12)N1CCCC1	4	2	4	7	-22	71*	35	-18	-16
Cc1cccc(/C=N/c2sc3c(c2C#N)CCN(Cc2ccccc2)C3)c1O	-1	29	17	-62	-3	50*	18	-11	-7
COC(=O)CN1C(=S)N(c2ccc(Cl)cc2)C(=O)C1CC(=O)Nc1ccc(Cl)cc1 (stereo not drawn)	0	7	19	2	-6	-5	.	.	.
O=C(Nc1ccc(F)cc1)Nc1nnc(-c2ccncc2)s1	3	17	4	-6	2	66*	41*	-2	3
C#CCOCCOCCOCCNc1nc(N2CCN(C(=O)CCCCCCCCCCNC(=O)[C@H]([C@@H](C)CC)n3cc(CCCCN=C(N)N)nn3)CC2)nc(N2CCN(C(=O)CCCCCCCCCCNC(=O)[C@@H]([C@H](C)O)n3cc(C)nn3)CC2)n1	86*	97*	-10	3	-108	71*	15	-14	20
FC(F)(F)c1ccccc1Cc1c(-c2cccc(Br)c2)nc2c3ccccc3ccn12	5	6	27	16	-5	42*	10	-2	11
COc1ccc(C(=O)Nc2nc3nc(-c4ccccc4)cc(=O)n3[nH]2)cc1	13	2	13	2	2	69*	-4	4	-22
CC1(C(=O)NCc2ccc(Cl)cc2)CCN1C(=O)Cc1cccs1 (stereo not drawn)	0	-3	-3	4	6	-11	.	.	.
COc1cc(OC)cc(-c2nnc(Nc3nc4c(F)cccc4s3)o2)c1	19	12	10	21	2	114*	76*	32	-8
CSc1nc(-c2ccco2)cc(-c2ccccc2)c1C#N	0	8	-8	-5	-2	19	.	.	.
SMILES	SUMO1 PPI mod	CSN deneddyl inh	SKN-1 inh	MT1-MMP act inh	DNMT1 inh	Rpn11 inh	Rpn11 inh conf	MMP-2 inh	Thrombin FP
O=C(NCC1CC1)c1cccc2c1C(=O)c1ccc(N3CCCC3)cc1S2(=O)=O	-57	32	26	-80	3	.	.	.	.
Cc1csc(NC(=O)c2ccc(Br)s2)n1	1	4	15	-9	-1	14	.	.	.
COc1ccc(-c2cc(-c3ccc(C)cc3)nc(SCc3nnc(-c4ccccc4)o3)c2C#N)cc1OC	-38	18	1	-10	2	122*	-4	-21	-8
Cc1ccc(Cc2c(-c3cccc(Br)c3)nc3ccc(Cl)cn23)cc1	1	6	21	1	39	42*	15	24	-1
COC(=O)C[C@@H]1C=C[C@@H](NS(=O)(=O)c2ccc(OC)cc2)[C@@H](CO)O1	8	-3	-3	-4	.	.	.	.	.
CCN(CC)S(=O)(=O)c1ccc(N2CCOCC2)c(NC(=O)c2cccc3ccccc23)c1	-2	-3	6	2	-4	-6	.	.	.
COc1ccc(NC(=O)c2cccc3c(-c4ccc(O)c(OC)c4)coc23)cc1	11	-2	-5	0	-30	1	.	.	.
O=c1cc(-c2c(F)c(F)c(F)c(F)c2F)oc2ccccc12	-7	7	8	8	5	1	.	.	.
CC(=O)c1cccc(-c2ccnc3c2CC(C(=O)Nc2ccc(F)c(Cl)c2)O3)c1 (stereo not drawn)	5	-2	8	-2	-11	-15	.	.	.
Cc1cc(Br)ccc1SCC(=O)OC/C(O)=C(\C#N)c1nc2ccccc2[nH]1	-4	4	13	-3	2	46*	18	-44	0
CC1CCCN(S(=O)(=O)c2ccc(Br)s2)C1 (stereo not drawn)	-6	-5	0	-1	10	46*	8	-34	6
